From PubChem BioAssay
E-selectin induc – induces E-selectin expression in human endothelial cells; P16581; HUVEC E-selectin immunofluorescence imaging; normalized: neutral wells 0, TNF-alpha wells 100; activation, % at 7.58 µM; 0.37% of 260,000 active; AID 686992;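 active means mean E-selectin-positive cell signal at least 10% of the positive control, reached in at least 60% of replicates, without over 20% cell loss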
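Test system: HUVEC | Signal: Immunofluorescence imaging | Read-out: Percent E-selectin-positive cells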
RAD54 inh – RAD54 (human) branch migration inhibition. Q92698. RAD54 Holliday junction branch migration, FAM/BHQ fluorescence. inhibition, % at 10.4 µM. 0.14% of 360,000 active. AID 602329;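 active means mean normalized replicate activity at least 40 and at least half of replicates scoring 40 or more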;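 further: 0% = median of neutral control wells and 100% = median of positive control wells; inhibitors cause a drop in the FAM fluorescence signal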
AF4-AF9 inh – inhibitors of human MLL-AF4/AF9 interaction; AlphaScreen, biotin-AF4 peptide binding to FLAG-AF9; P42568; inhibition, % at 10 µM; 0.47% of 350,000 active;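 active means every replicate reaching a set inhibition limit, whatever the replicate mean, cut at about 25% in these data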;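 further: 0% = plate neutral control median and 100% = total signal loss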
GSIS activator – primary screen for activators of insulin secretion dependent on glucose, INS-1E cells, GLuc reporter luminescence. INS-1E GLuc reporter insulin secretion, 2-3 h. activation, % at 16.6 µM. 0.61% of 370,000 active. AID 743287;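 active means lowest replicate activation of at least 40%, so every replicate reaches that level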;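 further: 0% = median of neutral control wells and 100% = median of IBMX positive control wells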
Ecoli rRNA inh – inhibitors of bacterial rRNA selective over humanized ribosomes; E. coli WT GFP vs humanized-ribosome RFP mutants, fluorescence, 24 h; stronger effect = lower value; DMSO median 0, no signal -100; GFP signal change (wild-type ribosome), % (test concentration not listed); 1.6% of 350,000 active; AID 720706;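 active means significant combined selectivity score with lowered wild-type GFP, culture density cut under 30%, mutant RFP and density less affected; inactive means any of these conditions unmet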
RAD52 anneal inh – RAD52 (human) annealing inhibition; P43351; recombinant RAD52 DNA annealing, FRET fluorescence; inhibition, % at 18.7 µM; 0.46% of 360,000 active; AID 651710;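 active means every replicate showing at least 50% inhibition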
Target sequence (P43351 whole entry, looked up): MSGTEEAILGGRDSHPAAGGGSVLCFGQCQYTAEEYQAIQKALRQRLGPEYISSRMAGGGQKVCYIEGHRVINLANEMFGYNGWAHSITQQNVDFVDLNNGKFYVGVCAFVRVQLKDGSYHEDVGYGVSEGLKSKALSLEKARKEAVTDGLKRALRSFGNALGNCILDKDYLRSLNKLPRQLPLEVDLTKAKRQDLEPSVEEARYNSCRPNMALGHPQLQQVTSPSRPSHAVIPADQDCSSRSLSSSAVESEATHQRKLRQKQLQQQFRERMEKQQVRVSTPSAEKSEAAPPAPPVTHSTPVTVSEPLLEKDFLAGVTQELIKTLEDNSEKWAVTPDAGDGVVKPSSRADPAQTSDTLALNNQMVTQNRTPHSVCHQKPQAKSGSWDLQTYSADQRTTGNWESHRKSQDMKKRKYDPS
* marks the source's active call; other numbers are inactive results; nt = no result shown. In the library only some 2.6% were active in any assay of this set; here they are far more common.

SMILES	E-selectin induc	RAD54 inh	AF4-AF9 inh	GSIS activator	Ecoli rRNA inh	RAD52 anneal inh
COc1ccc2nc3cccc(OC)c3nc2c1	nt	7	2	3	-26	-12
COc1ccc(CN(C)C[C@H]2Oc3ccc(NC(=O)c4ccncc4)cc3CC(=O)N([C@@H](C)CO)C[C@@H]2C)cc1	0	6	-2	5	0	-4
C[C@H]1CN([C@@H](C)CO)C(=O)c2cc(NC(=O)Cn3cnnn3)ccc2O[C@@H]1CN(C)Cc1ccc2c(c1)OCO2	38*	-4	-1	25	0	4
COc1cccc(CNc2ccc3c(c2)ncn3C(C)C)c1OC	1	-5	48*	16	-21*	-6
CC1=C(/C=C/C(C)=C/C=C/C(C)=C\C(=O)O)C(C)(C)CCC1	0	-1	-4	nt	nt	-19
Cc1ccc2c(c1)c1ccc3c(c1n2C)C(=O)C=CC3=O	0	-10	-1	-21	-13	-11
CS(=O)(=O)N1CCN(C(=O)c2cc(-c3cccnc3)nc3ccc(Cl)cc23)CC1	nt	nt	-4	-12	7	-11
Cc1ccc(N/C=C/C(=O)c2cccs2)cc1C	nt	2	4	15	-20*	-35
COc1cc(Br)c(CNc2cc(C)ccc2C)cc1OC	0	-6	6	5	-24*	-14
C=CCn1c(O)c(C=Nc2ccccc2)sc1=S	-2	-5	1	3	-22*	-13
C[C@@H]1CN([C@H](C)CO)S(=O)(=O)c2ccc(-c3ccccc3F)cc2O[C@H]1CN(C)Cc1cncnc1	0	16	10	-24	-8	5
COC(=O)C(Cc1csc2ccc(Cl)cc12)NC(=O)c1ccc(Cl)cc1 (centres undefined)	0	nt	-4	13	-16*	-13
COc1ccc(CCNC(=O)CSC(=O)c2ccccc2)cc1OC	nt	nt	-2	46*	9	-10
Cn1c(CNS(=O)(=O)c2ccc(Cl)cc2)cc(=O)n(C)c1=O	97*	5	-1	-1	9	-2
Cc1ccc2cccc(OCc3cccc([N+](=O)[O-])c3)c2n1	0	-7	4	-18	-4	-4
O=S(=O)(c1ccc(-c2ccccc2)cc1)N1[C@@H]2CNC[C@H]1C2c1ccc(-c2cccnc2)cc1 (some centres undefined)	0	nt	-3	10	-36	66*
CCC(=O)Nc1ccc(Cl)c(NC(=S)NC(=O)COc2ccc(Cl)cc2)c1	nt	nt	nt	44*	nt	nt
CCC(=O)Nc1ccc2c(c1)C(=O)N(C)C[C@@H](OC)[C@@H](C)CN(C(=O)CN(C)C)[C@H](C)CO2	0	nt	nt	0	2	nt
c1cncc(CNc2ncnc3sccc23)c1	-5	nt	0	-2	5	-18
C[C@H](O)C#Cc1cnc2c(c1)C(=O)N([C@H](C)CO)C[C@H](C)[C@@H](CN(C)C(=O)c1ccncc1)O2	0	11	-2	11	7	11
CC1=C/C(=C(/c2cc(C)c(O)c(Br)c2)c2ccccc2S(=O)(=O)O)C=C(Br)C1=O	nt	-3	47*	-11	-12	-41
COCC(=O)N(C)C[C@H]1Oc2cc(-c3ccc(C)cc3)ccc2S(=O)(=O)N([C@@H](C)CO)C[C@@H]1C	0	-8	-2	-3	-7	-6
C[C@H](CO)N1C[C@H](C)[C@H](CN(C)CC2CC2)OCCCC[C@H](C)Oc2ccc(NC(=O)Nc3ccc(C(F)(F)F)cc3)cc2C1=O	0	nt	13	-16	-5	54*
C=CCn1c(-c2cc(-c3ccc(C)cc3)nc3ccccc23)n[nH]c1=S	nt	nt	4	5	-29*	-14
Cc1ccc(N/N=C(\C#N)C(N)=S)cc1C	6	nt	2	7	-33*	-11
SMILES	E-selectin induc	RAD54 inh	AF4-AF9 inh	GSIS activator	Ecoli rRNA inh	RAD52 anneal inh
Cc1ccc2oc(C(=O)N(CCO)Cc3ccccc3)c(C)c2c1	0	-8	-24	-28	-17*	-6
COc1ccc(CCNS(=O)(=O)c2cccc(C)c2)cc1OC	nt	9	nt	90*	nt	nt
CSc1nnc(-c2cc(Br)ccc2N=Cc2c(C)[nH]n(-c3ccccc3)c2=O)c(=O)[nH]1	nt	nt	-2	-1	-25*	-32
O=S(=O)(N[C@@H]1CC[C@H](CCn2cc(-c3ccccn3)nn2)O[C@@H]1CO)c1cccc(Cl)c1	1	-1	1	-4	-4	5
CCCN(C)C[C@@H]1Oc2ncc(-c3ccccc3)cc2C(=O)N([C@H](C)CO)C[C@@H]1C	90*	2	-2	-16	2	13
CCc1nc2ccc(C(=O)Nc3cc(-c4ccccc4)ccc3OC)cn2c1N(C)CCC(C)C	0	2	1	nt	3	-98
CN(Cc1ccccc1)CC1CC(c2ccccc2)OC(c2ccc(NC(=O)CCCCCCC(=O)O)cc2)O1 (centres undefined)	nt	-4	-2	nt	nt	7
COc1ccc(C#Cc2ccc3c(c2)[C@@H]2[C@@H](CCN2C(C)=O)[C@H](CO)N3C)cc1	2	-24	nt	-22	1	nt
CN(CCO)C(=O)c1c(NC(=O)c2ccccc2)sc2c1CCCC2	nt	-3	-3	5	10	-3
COc1ccccc1-c1nnc(SCC(=O)N2CCC(C)CC2)o1	nt	3	nt	nt	nt	nt
COc1cc(C(=O)NCC(=O)NNC(=O)C2COc3ccccc3O2)cc(OC)c1OC (centres undefined)	152*	1	0	7	6	-7
O=C1c2ccccc2C(=O)c2c(Nc3ccc(CCO)cc3)ccc(O)c21	nt	2	50*	-18	12	-12
COc1cc(OC)c2c(-c3ccccc3)cc(=O)oc2c1C(CCN1CCCCC1)c1ccc(N(C)C)cc1 (centres undefined)	nt	7	nt	nt	nt	nt
O=C(C[C@@H]1CC[C@@H]2[C@H](COC[C@@H](O)CN2Cc2cccc(C(F)(F)F)c2)O1)NCc1ccncc1	0	3	-1	0	7	-6
O=C1CSC(c2ccccn2)N1c1ccccc1 (centres undefined)	nt	-4	-3	16	19	-6
COc1ccc2ccc(=O)oc2c1CC=C(C)C	nt	-3	-1	62*	-2	-7
C[C@@H]1CN([C@H](C)CO)S(=O)(=O)c2ccc(C3=CCCCC3)cc2O[C@H]1CN(C)C(=O)C1CC1	0	0	-2	-8	-2	4
O=C(C[C@@H]1C=C[C@@H](NC(=O)CN2CCOCC2)[C@H](CO)O1)NCCc1ccccc1	0	2	0	-2	1	-7
